Data on seven molecules can be found in ChEMBL document CHEMBL4033743, “Design, synthesis, and structure-activity relationships of pyrimido[4,5-b]indole-4-amines as microtubule depolymerizing agents that are effective against multidrug resistant cells” (Bioorg Med Chem Lett, 2017).

Active and inactive are the calls of the source.

In test [1] the test system is HeLa. Description: Antiproliferative activity against human HeLa cells expressing beta3-tubulin by SRB assay. It counts as functional, cell-based. An outline of the steps:
(§1)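 Antiproliferative IC50s were measured by SRB assay in isogenic cell-line pairs. For Pgp-mediated resistance, the pair was parental SK-OV-3 ovarian cancer cells and Pgp-expressing SK-OV-3 MDR-1-M6/6 cells. For βIII-tubulin-mediated resistance, the pair was parental HeLa cells and βIII-tubulin-expressing HeLa cells.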
A general note: Sulforhodamine B stains cellular protein and so reports cell mass.

A further test concerns MDA-MB-435. In words: Antiproliferative activity against human MDA-MB-435 cells by SRB assay. It counts as functional, cell-based. An outline of the steps:
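Proliferation of MDA-MB-435 melanoma cells was read by sulforhodamine B (SRB) assay. IC50 was taken as the concentration causing 50% inhibition of proliferation.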

Test [2] deals with HeLa. In words: Resistance index, ratio of IC50 for antiproliferative activity against human HeLa cells expressing beta3-tubulin cells to IC50 for antiproliferative activity against human HeLa cells. It counts as functional. The essentials:
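Relative resistance (Rr) was calculated as the SRB IC50 in βIII-tubulin-expressing HeLa cells divided by the SRB IC50 in parental HeLa cells.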

For the next test, the species on record is Bos taurus. Description: Inhibition of [3H]colchicine binding to bovine brain tubulin at 5 uM.
A further test deals with SK-OV-3. Description: Antiproliferative activity against human SKOV3 cells by SRB assay. It counts as functional, cell-based. The essentials:
as §1

Test [3] is described as follows: Antiproliferative activity against human SKOV3-MDR1-M6/6 cells by SRB assay. Format: functional, cell-based. An outline of the steps: as §1
Test [4] can be described thus: Ratio of EC50 for induction of microtubule depolymerization in rat A10 cells to IC50 for antiproliferative activity against human MDA-MB-435 cells.
Test [5] can be described thus: Resistance index, ratio of IC50 for antiproliferative activity against human SKOV3-MDR1-M6/6 cells to IC50 for antiproliferative activity against human SKOV3 cells. Format: functional. The essentials:
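Relative resistance (Rr) was calculated as the SRB IC50 in Pgp-expressing SK-OV-3 MDR-1-M6/6 cells divided by the SRB IC50 in parental SK-OV-3 cells.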

Test [6] in a line: Induction of microtubule depolymerization in rat A10 cells assessed as cellular microtubule loss incubated for 18 hrs by indirect immunofluorescence assay. Format: cell-based. As to conditions: A10, 18 h. An outline of the steps: (§2)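 Cellular microtubule loss was scored. EC50 was defined as the concentration causing 50% loss of cellular microtubules.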
The test system of test [7] is HeLa. Description: Antiproliferative activity against human HeLa cells by SRB assay. Format: functional, cell-based. The essentials:
as §1

The nature of test [8]: Inhibition of bovine brain tubulin assembly. Also noted: species or system Bos taurus.
The species named for a further test is Rattus norvegicus. In words: Induction of microtubule depolymerization in rat A10 cells assessed as cellular microtubule loss up to 40 uM incubated for 18 hrs by indirect immunofluorescence assay. Format: cell-based. An outline of the steps:
as §2

With `COc1ccc(N(C)c2nc(C)nc3[nH]c4ccccc4c23)cc1`, the IC50 was 31.8 nM in the test with HeLa [1]; 33.9 nM in the test on MDA-MB-435; 60.5 nM in the test with SK-OV-3; 78 nM in test [3]; 50.5 nM with HeLa [7]; 1200 nM in [8]. The “Ratio IC50” value is listed as 0.6 with HeLa [2] and 1.3 in [5]. In addition, the inhibition in the test filed under Bos taurus stood at 67%. In test [4], the Ratio amounted to 3.8. For the same molecule, the 50% effective concentration (EC50) in [6] turned out to be 130 nM.
Regarding `COc1ccc(N(C)c2ncnc3[nH]c4ccccc4c23)cc1`, the IC50 stood at 99.5 nM with HeLa [1]; 130 nM with MDA-MB-435; 173 nM in the test with SK-OV-3; 224 nM in test [3]; 142 nM in the test on HeLa [7]; 2300 nM in test [8]. Further, the “Ratio IC50” value with HeLa [2] was 0.8; in test [5] it was 1.4. Besides, the inhibition in the test filed under Bos taurus was determined as 62%. In addition, in test [4], the Ratio amounted to 9.2. Further, the EC50 in test [6] amounted to 1200 nM.
On to `COc1ccc(N(C)c2nc(N)nc3[nH]c4cccc(Cl)c4c23)cc1`, for which the IC50 in the test with MDA-MB-435 amounted to 3900 nM. Further, the outcome in the test filed under Rattus norvegicus was inactive.
On to `CSc1ccc(N(C)c2nc(N)nc3[nH]c4ccccc4c23)cc1`, for which the IC50 with HeLa [1] was found to be 78.4 nM; with MDA-MB-435, 89.1 nM; in the test with SK-OV-3 it was 156 nM; in test [3], 160 nM; with HeLa [7], 118 nM; in [8], 2300 nM. In addition, the “Ratio IC50” value is on record as 0.7 with HeLa [2] and 1 in [5]. Moreover, in the test listed under Bos taurus, the inhibition was 67%. Besides, in [4], the Ratio came out at 12. The EC50 in test [6] is 1100 nM.
As to `COc1ccc(N(C)c2nc(N)nc3[nH]c4cccc(C)c4c23)cc1`, the half-maximal inhibitory concentration (IC50) in the test with MDA-MB-435 came out at 220 nM. In addition, in [4], the Ratio is reported as 6.5. Also, in test [6], the EC50 was found to be 1400 nM.
With `COc1ccc2c(c1)CCCN2c1nc(N)nc2[nH]c3ccccc3c12`, the IC50 amounted to 87 nM in the test on HeLa [1]; 54.4 nM in the test on MDA-MB-435; 83.2 nM in the test on SK-OV-3; 135 nM in test [3]; 72.1 nM in the test with HeLa [7]; 2200 nM in [8]. For the same molecule, the “Ratio IC50” value in the test on HeLa [2] turned out to be 1.2; in [5], 1.6. This molecule displayed an inhibition in the test listed under Bos taurus of 71%. Further, in [4], the Ratio is 2.8. The EC50 in test [6] is 150 nM.
`COc1ccc2c(c1)CCCN2c1nc(N)nc2[nH]c3cccc(Cl)c3c12` gave an IC50 in the test on MDA-MB-435 of 271 nM. The Ratio in test [4] stood at 15. The EC50 in test [6] came out at 3700 nM.

A word on the IC50: it is the midpoint of a concentration-inhibition curve. Read a low IC50 as greater potency. As usually defined, the inhibition is the drop in the measured response relative to a control, in per cent. A word on the EC50: it is the concentration at which the effect is half-maximal.
